Columns and labels:
[1] = Ratio of drug level in tumor to skin in iv dosed BDXI rat implanted with rat LSBD1 cells after 24 hrs; format: ADME, organism-based; details: in vivo
HeLa [2] = test: Photocytotoxicity against human HeLa cells assessed as cell survival preincubated for 24 hrs followed by irradiation at 16 J/cm2 measured at 24 hrs by WST-8 assay; format: functional, cell-based; details: light or radiation study
In short: (§1)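 Cells (5 × 10^3/well) in DMEM with 10% FCS, 24 h at 37°C, 5% CO2; photosensitizer 1–50000 nM (1% DMSO final) for 24 h, washed, fresh medium. Irradiated with 100-W halogen lamp through λ>500 nm or λ>600 nm cutoff filter to 16 J·cm−2; WST-8 absorbance at 450 nm 24 h later, survival normalized to no-drug wells.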

[3] = Induction of reactive oxygen generation assessed as quantum yield of singlet oxygen generation in O2 saturated D2O containing 0.1% DMSO by spectrometry; format: physicochemical
In short: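 Photosensitizer in D2O with 0.1% DMSO, absorbance set to 0.4 at its excitation wavelength, oxygen-purged 1 min; singlet-oxygen luminescence recorded with NIR photomultiplier cooled to 193 K; TPPS as reference.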

[4] = Induction of reactive oxygen generation assessed as quantum yield of hydroxyl radical generation in O2 saturated PBS containing 1% DMSO under photoirradiation by spectrometry relative to control hematoporphyrin; format: physicochemical; details: buffer
In short: (§2)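 Photosensitizer (1.00 µM) with HPF (2.00 µM) in PBS containing 1% DMSO, oxygenated 1 min, irradiated with 100-W halogen lamp through λ>500 nm cutoff filter at 37°C; hematoporphyrin as reference.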

[5] = Induction of reactive oxygen generation assessed as quantum yield of hydrogen peroxide generation in O2 saturated PBS containing 1% DMSO under photoirradiation by spectrometry relative to control hematoporphyrin; format: physicochemical; details: buffer; in short: as §2
4T1 = test: Photocytotoxicity against mouse 4T1 cells assessed as cell survival preincubated for 24 hrs followed by irradiation at 16 J/cm2 measured at 24 hrs by WST-8 assay; format: functional, cell-based; details: 4T1, light or radiation study; in short: as §1
U-251 = test: Photocytotoxicity against human U251 cells assessed as cell survival preincubated for 24 hrs followed by irradiation at 16 J/cm2 measured at 24 hrs by WST-8 assay; format: functional, cell-based; details: U-251, light or radiation study; in short: as §1
[6] = Photocytotoxicity against human U87 cells assessed as cell survival preincubated for 24 hrs followed by irradiation at 16 J/cm2 measured at 24 hrs by WST-8 assay; format: functional, cell-based, U-87MG ATCC; details: U-87 MG, light or radiation study; in short: as §1
HeLa [7] = test: Drug uptake in human HeLa cells at 0.1 uM after 24 hrs by spectrophotometrical analysis; format: ADME, cell-based
In short: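 HeLa cells (2.5 × 10^6/well) in DMEM with 10% FCS, preincubated 24 h at 37°C; photosensitizer added to 0.1 µM final (1% DMSO) for 24 h, two wells each. Cells washed twice with PBS, lysed in DMSO, Soret-band absorbance read against DMSO calibration; mean of three replicate experiments.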

[8] = Photocytotoxicity against rat RGK1 cells assessed as cell survival preincubated for 24 hrs followed by irradiation at 16 J/cm2 measured at 24 hrs by WST-8 assay; format: functional, cell-based; details: RGK1, light or radiation study; in short: as §1
HeLa [9] = test: Dark cytotoxicity against human HeLa cells at 0.5 uM assessed as cell survival preincubated for 24 hrs measured by WST-8 assay in absence of photoirradiation; format: cell-based
In short: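 HeLa cells were seeded at 5 × 10^3 per well in DMEM with 10% FCS and grown for 24 h at 37°C. They were then exposed for 24 h to 0.5 µM photosensitizer (1% DMSO final), washed, and not irradiated. Viability was read 24 h later by WST-8 absorbance at 450 nm and expressed as percent of untreated wells.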

T98G = test: Photocytotoxicity against human T98G cells assessed as cell survival preincubated for 24 hrs followed by irradiation at 16 J/cm2 measured at 24 hrs by WST-8 assay; format: functional, cell-based; details: light or radiation study; in short: as §1
[10] = Photocytotoxicity against mouse B16-F1 cells assessed as cell survival preincubated for 24 hrs followed by irradiation at 16 J/cm2 measured at 24 hrs by WST-8 assay; format: functional, cell-based; details: B16-F1, light or radiation study; in short: as §1

| SMILES | EC50 (HeLa [2]) | Activity [3] | Ratio [4] | Ratio [5] | Drug uptake (HeLa [7]) | Activity (HeLa [9]) | further results |
| --- | --- | --- | --- | --- | --- | --- | --- |
| Oc1cccc(-c2c3nc(c(-c4cccc(O)c4)c4ccc([nH]4)c(-c4cccc(O)c4)c4nc(c(-c5cccc(O)c5)c5ccc2[nH]5)CC4)C=C3)c1 [TEMOPORFIN] | – | – | – | – | – | – | Ratio [1]: 3 |
| OC[C@H]1O[C@@H](Oc2ccc(/C3=C4\C=CC(=N4)C(c4ccc(O[C@@H]5O[C@H](CO)[C@@H](O)[C@H](O)[C@H]5O)cc4)C4=N/C(=C(/c5ccc(O[C@@H]6O[C@H](CO)[C@@H](O)[C@H](O)[C@H]6O)cc5)c5ccc([nH]5)/C(c5ccc(O[C@@H]6O[C@H](CO)[C@@H](O)[C@H](O)[C@H]6O)cc5)=C5/C=CC3=N5)C=C4)cc2)[C@H](O)[C@@H](O)[C@@H]1O (stereo partly drawn) | 5000 nM | – | – | – | – | – | – |
| O=S(=O)(O)c1ccc(-c2c3nc(c(-c4ccc(S(=O)(=O)O)cc4)c4ccc([nH]4)c(-c4ccc(S(=O)(=O)O)cc4)c4nc(c(-c5ccc(S(=O)(=O)O)cc5)c5ccc2[nH]5)C=C4)C=C3)cc1 | – | 0.72 | – | – | – | – | – |
| CC1=C(CCC(=O)O)c2cc3[nH]c(cc4nc(cc5[nH]c(cc1n2)c(C)c5C(C)O)C(C)=C4C(C)O)c(C)c3CCC(=O)O (stereo not drawn) [HEMATOPORPHYRIN] | – | – | 1 | 1 | – | – | – |
| OC[C@H]1O[C@@H](Sc2c(F)c(F)c(/C3=C4\C=CC(=N4)C(c4c(F)c(F)c(F)c(F)c4F)C4=N/C(=C(/c5c(F)c(F)c(S[C@@H]6O[C@H](CO)[C@@H](O)[C@H](O)[C@H]6O)c(F)c5F)c5ccc([nH]5)/C(c5c(F)c(F)c(F)c(F)c5F)=C5/C=CC3=N5)C=C4)c(F)c2F)[C@H](O)[C@@H](O)[C@@H]1O (stereo partly drawn) | 10 nM | 0.16 | 7.7 | 0.8 | Active | Non-toxic | EC50 (4T1): 10 nM; EC50 (U-251): 10 nM; EC50 [6]: 10 nM; EC50 [8]: 10 nM; EC50 (T98G): 10 nM; EC50 [10]: 1 nM |
| CN1CC2C3=N/C(=C(/c4c(F)c(F)c(S[C@@H]5O[C@H](CO)[C@@H](O)[C@H](O)[C@H]5O)c(F)c4F)C4=N/C(=C(/c5c(F)c(F)c(S[C@@H]6O[C@H](CO)[C@@H](O)[C@H](O)[C@H]6O)c(F)c5F)c5ccc([nH]5)/C(c5c(F)c(F)c(S[C@@H]6O[C@H](CO)[C@@H](O)[C@H](O)[C@H]6O)c(F)c5F)=C5/C=CC(=N5)C3c3c(F)c(F)c(S[C@@H]5O[C@H](CO)[C@@H](O)[C@H](O)[C@H]5O)c(F)c3F)C=C4)C2C1 (stereo partly drawn) | 50 nM | 0.17 | 1.1 | 1.7 | Active | Non-toxic | – |

Source: ChEMBL document CHEMBL3734686, “Synthesis, Photophysical Properties, and Biological Evaluation of trans-Bisthioglycosylated Tetrakis(fluorophenyl)chlorin for Photodynamic Therapy” (J Med Chem, 2015)
